# Legend:
# Format in all cases: functional
# Mycobacterium kansasii [1] = experiment: Antimycobacterial activity against Mycobacterium kansasii CNCTC My 235/80 after 14 days by microdilution method; conditions: CNCTC My 235/80, 336 h
# Method in brief: (§1)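 Strains from the Czech National Collection of Type Cultures, tested by dilution micromethod in Šula semisynthetic medium. Incubated at 37 °C and read at 14 and 21 days. MIC is the lowest concentration inhibiting growth.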
# [2] = test system: Mycobacterium tuberculosis; experiment: Antimycobacterial activity against Mycobacterium tuberculosis CNCTC My 331/88 after 21 days by microdilution method; conditions: CNCTC My 331/88, 504 h; method in brief: as §1
# Mycobacterium kansasii [3] = experiment: Antimycobacterial activity against Mycobacterium kansasii CNCTC My 235/80 after 21 days by microdilution method; conditions: CNCTC My 235/80, 504 h; method in brief: as §1
# Mycobacterium kansasii [4] = experiment: Antimycobacterial activity against Mycobacterium kansasii 6509/96 after 21 days by microdilution method; conditions: 6509/96, 504 h
# Method in brief: (§2)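 Clinical isolate that, unlike the standard strain, is not isoniazid-resistant. Tested by dilution micromethod in Šula semisynthetic medium, with compounds added in DMSO at final 1000 down to 0.25 µmol/L in twofold steps. Löwenstein-Jensen plate used as inoculum sterility and growth control. Incubated at 37 °C and read at 14 and 21 days. MIC is the lowest concentration inhibiting growth.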
# [5] = test system: Mycobacterium tuberculosis; experiment: Antimycobacterial activity against Mycobacterium tuberculosis CNCTC My 331/88 after 14 days by microdilution method; conditions: CNCTC My 331/88, 336 h; method in brief: as §1
# Mycobacterium kansasii [6] = experiment: Antimycobacterial activity against Mycobacterium kansasii 6509/96 after 14 days by microdilution method; conditions: 6509/96, 336 h; method in brief: as §2
# Mycobacterium avium [7] = experiment: Antimycobacterial activity against Mycobacterium avium CNCTC My 330/88 after 14 days by microdilution method; conditions: CNCTC My 330/88, 336 h; method in brief: as §1
# Mycobacterium avium [8] = experiment: Antimycobacterial activity against Mycobacterium avium CNCTC My 330/88 after 21 days by microdilution method; conditions: CNCTC My 330/88, 504 h; method in brief: as §1
SMILES,MIC (Mycobacterium kansasii [1]) [µM],MIC [2] [µM],MIC (Mycobacterium kansasii [3]) [µM],MIC (Mycobacterium kansasii [4]) [µM],MIC [5] [µM],MIC (Mycobacterium kansasii [6]) [µM],MIC (Mycobacterium avium [7]) [µM],MIC (Mycobacterium avium [8]) [µM]
CC(C)(C)c1ccc(-n2c(=O)oc3ccc(Cl)cc3c2=O)cc1,8,16,16,8,8,8,16,32
CC(C)(C)c1ccc(-n2c(=O)oc3ccc(F)cc3c2=O)cc1,16,16,16,16,16,8,16,16
CCc1ccc(-n2c(=O)oc3ccc(Br)cc3c2=S)cc1,8,0.5,16,8,0.5,4,32,32
CCc1ccc(-n2c(=O)oc3ccc(Cl)cc3c2=S)cc1,8,0.5,8,4,0.5,4,16,16
CCc1ccc(-n2c(=O)oc3cc(Cl)ccc3c2=S)cc1,8,0.5,8,8,0.5,8,8,8
CC(C)c1ccc(-n2c(=O)oc3ccc(Br)cc3c2=S)cc1,32,0.5,62.5,8,0.25,4,4,8
CC(C)c1ccc(-n2c(=O)oc3ccc(Cl)cc3c2=S)cc1,8,1,16,2,0.5,1,32,125
CC(C)c1ccc(-n2c(=O)oc3ccc(F)cc3c2=S)cc1,2,0.5,4,4,0.25,4,0.5,1
Cc1ccc2c(=S)n(-c3ccc(C(C)C)cc3)c(=O)oc2c1,2,0.5,4,2,0.25,1,0.5,1
CCC(C)c1ccc(-n2c(=O)oc3ccc(Br)cc3c2=S)cc1 (stereo not given),4,0.5,8,4,0.25,2,16,32
CCC(C)c1ccc(-n2c(=O)oc3ccc(F)cc3c2=S)cc1 (stereo not given),4,0.5,4,4,0.25,2,1,1
CCC(C)c1ccc(-n2c(=O)oc3cc(C)ccc3c2=S)cc1 (stereo not given),1,0.5,2,1,0.25,0.5,0.5,0.5
CC(C)(C)c1ccc(-n2c(=O)oc3ccc(Cl)cc3c2=S)cc1,8,0.5,8,8,0.25,4,1,2
CC(C)(C)c1ccc(-n2c(=O)oc3ccc(F)cc3c2=S)cc1,4,0.5,8,8,0.25,8,0.5,1
Cc1ccc2c(=S)n(-c3ccc(C(C)(C)C)cc3)c(=O)oc2c1,2,0.5,2,1,0.25,1,0.25,0.5

# From ChEMBL document CHEMBL1287747, “Highly active antimycobacterial derivatives of benzoxazine” (2010)
